Values after ≈ are worked out from the molar mass of the structure shown.
Legend:
Influenza B virus [1] = test: Antiviral activity against Influenza B virus (B/Hong Kong/05/1972) infected in MDCK cells assessed as reduction of virus-induced cytopathic effect after 72 hrs by microscopic analysis; type: functional, cell-based; conditions: B/Hong Kong/05/1972, MDCK
How it was run: (§1)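 Subconfluent MDCK cultures given serial compound dilutions together with virus at MOI 0.0004 PFU/cell. Incubation 72 h at 35°C. […] Means of 2 to 5 independent tests.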

Influenza B virus [2] = test: Antiviral activity against Influenza B virus (B/Hong Kong/05/1972) infected in MDCK cells assessed as cell viability after 72 hrs by MTS assay; type: functional, cell-based; conditions: B/Hong Kong/05/1972, MDCK; how it was run: as §1
[3] = Cytotoxicity against MDCK cells after 72 hrs by MTS assay; type: cell-based, Canis lupus familiaris; conditions: dog
How it was run: (§2)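 Uninfected MDCK cultures were run in parallel with serial compound dilutions for 72 h at 35°C. MCC is the concentration producing minimal changes in cell morphology, judged by microscopy. […] Means of 2 to 5 independent tests.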

[4] = Cytotoxicity against MDCK cells after 72 hrs by microscopic analysis; type: cell-based, Canis lupus familiaris; conditions: dog; how it was run: as §2
[5] = Antiviral activity against Influenza A virus (A/Hong Kong/7/1987(H3N2)) infected in MDCK cells assessed as cell viability after 72 hrs by MTS assay; type: functional, cell-based; how it was run: as §1
[6] = Antiviral activity against Influenza A virus (A/Hong Kong/7/1987(H3N2)) infected in MDCK cells assessed as reduction of virus-induced cytopathic effect after 72 hrs by microscopic analysis; type: functional, cell-based; how it was run: as §1
Influenza A virus [7] = test: Antiviral activity against Influenza A virus (A/Puerto Rico/8/34(H1N1)) infected in MDCK cells assessed as cell viability after 72 hrs by MTS assay; type: functional, organism-based, A/Puerto Rico/8/1934(H1N1); how it was run: as §1
Influenza A virus [8] = test: Antiviral activity against Influenza A virus (A/Puerto Rico/8/34(H1N1)) infected in MDCK cells assessed as reduction of virus-induced cytopathic effect after 72 hrs by microscopic analysis; type: functional, organism-based; conditions: A/Puerto Rico/8/1934(H1N1)
How it was run: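 Subconfluent MDCK cultures given serial compound dilutions together with virus at MOI 0.0004 PFU/cell. Incubation 72 h at 35°C. Means of 2 to 5 independent tests.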

Enterococcus faecalis [9] = test: Antibacterial activity against VanB+ Enterococcus faecalis ATCC 51299 by broth microdilution method; type: functional
Bacillus spizizenii = test: Antibacterial activity against Bacillus subtilis ATCC 6633 by broth microdilution method; type: functional
Staphylococcus aureus [10] = test: Antibacterial activity against methicillin-sensitive Staphylococcus aureus ATCC 29213 by broth microdilution method; type: functional
Staphylococcus aureus [11] = test: Antibacterial activity against methicillin-resistant Staphylococcus aureus ATCC 33591 by broth microdilution method; type: functional
[12] = system: Staphylococcus epidermidis; test: Antibacterial activity against Staphylococcus epidermidis expressing mecA by broth microdilution method; type: functional
Enterococcus faecalis [13] = test: Antibacterial activity against Enterococcus faecalis ATCC 29212 by broth microdilution method; type: functional
[14] = system: Staphylococcus epidermidis; test: Antibacterial activity against biofilm producing Staphylococcus epidermidis ATCC 35984 by broth microdilution method; type: functional
Enterococcus faecalis [15] = test: Antibacterial activity against VanA+ Enterococcus faecalis 15376 by broth microdilution method; type: functional
[16] = Influenza A virus, A/Puerto Rico/8/1934(H1N1), MDCK, 72 h

Compound | EC50 (Influenza B virus [1]) [µM] | EC50 (Influenza B virus [2]) [µM] | CC50 at 72 h [3] [µM] | MCC at 72 h [4] [µM] | EC50 [5] [µM] | EC50 [6] [µM] | EC50 (Influenza A virus [7]; [16]) [µM] | EC50 (Influenza A virus [8]) [µM] | MIC (Enterococcus faecalis [9]) [µg/mL] | MIC (Bacillus spizizenii) [µg/mL] | MIC (Staphylococcus aureus [10]) [µg/mL] | MIC (Staphylococcus aureus [11]) [µg/mL] | MIC [12] [µg/mL] | MIC (Enterococcus faecalis [13]) [µg/mL] | MIC [14] [µg/mL] | MIC (Enterococcus faecalis [15]) [µg/mL] | EC50 (Influenza A virus [7]; mdck) [µM]
COC(=O)[C@H]1NC(=O)[C@H]2NC(=O)[C@H](NC(=O)[C@@H]3NC(=O)[C@H]4NC(=O)[C@H](NC(=O)[C@H](N)c5ccc(O)c(c5)Oc5cc4cc(O)c5C)[C@H](O)c4ccc(cc4)Oc4cc3cc(c4O)Oc3ccc(cc3)[C@H]2O)c2ccc(O)c(c2)-c2c(O)cc(O)cc21 | 5.1 | 5.4 | 44 | 81 | 2.5 | 4.6 |  |  |  |  |  |  |  |  |  |  | 
CC(=O)N[C@H]1[C@H](O[C@@H]2c3ccc(c(Cl)c3)Oc3cc4cc(c3O)Oc3ccc(cc3Cl)C[C@H]3NC(=O)[C@H](N)c5ccc(O)c(c5)Oc5cc(O)cc(c5)[C@H](NC3=O)C(=O)N[C@H]4C(=O)N[C@H]3C(=O)N[C@@H]2C(=O)N[C@H](C(=O)O)c2cc(O)cc(O)c2-c2cc3ccc2O)O[C@H](CO)[C@@H](O)[C@@H]1O | > 100 | > 100 | > 100 | ≥ 100 | 34 | 17 | 43 |  |  |  |  |  |  |  |  |  | 
COC(=O)[C@H]1NC(=O)[C@H]2NC(=O)[C@H](NC(=O)[C@@H]3NC(=O)[C@H]4NC(=O)[C@H](NC(=O)[C@H](Nc5c(NCc6ccc(-c7ccccc7)cc6)c(=O)c5=O)c5ccc(O)c(c5)Oc5cc4cc(O)c5C)[C@H](O)c4ccc(cc4)Oc4cc3cc(c4O)Oc3ccc(cc3)[C@H]2O)c2ccc(O)c(c2)-c2c(O)cc(O)cc21 [listing 1 of 2 here] | 0.84 | 1 | 39 | 20 | ≤ 0.42 | 0.15 | 0.21 | 0.15 |  |  |  |  |  |  |  |  | 
COC(=O)[C@H]1NC(=O)[C@H]2NC(=O)[C@H](NC(=O)[C@@H]3NC(=O)[C@H]4NC(=O)[C@H](NC(=O)[C@H](Nc5c(NCc6ccc(-c7ccccc7)cc6)c(=O)c5=O)c5ccc(O)c(c5)Oc5cc4cc(O)c5C)[C@H](O)c4ccc(cc4)Oc4cc3cc(c4O)Oc3ccc(cc3)[C@H]2O)c2ccc(O)c(c2)-c2c(O)cc(O)cc21 [listing 2 of 2 here] |  |  |  |  |  |  |  |  | 8 (≈ 5.57 µM) | 2 (≈ 1.39 µM) | 1 (≈ 0.697 µM) | 8 (≈ 5.57 µM) | 2 (≈ 1.39 µM) | 1 (≈ 0.697 µM) | 2 (≈ 1.39 µM) |  | 
CC(=O)N[C@H]1[C@H](O[C@@H]2c3ccc(c(Cl)c3)Oc3cc4cc(c3O)Oc3ccc(cc3Cl)C[C@H]3NC(=O)[C@H](Nc5c(NCc6ccc(-c7ccccc7)cc6)c(=O)c5=O)c5ccc(O)c(c5)Oc5cc(O)cc(c5)[C@H](NC3=O)C(=O)N[C@H]4C(=O)N[C@H]3C(=O)N[C@@H]2C(=O)N[C@H](C(=O)O)c2cc(O)cc(O)c2-c2cc3ccc2O)O[C@H](CO)[C@@H](O)[C@@H]1O [listing 1 of 2 here] | > 100 | > 100 | 6.5 | 0.8 | > 100 | > 100 | > 100 | > 100 |  |  |  |  |  |  |  |  | 
CC(=O)N[C@H]1[C@H](O[C@@H]2c3ccc(c(Cl)c3)Oc3cc4cc(c3O)Oc3ccc(cc3Cl)C[C@H]3NC(=O)[C@H](Nc5c(NCc6ccc(-c7ccccc7)cc6)c(=O)c5=O)c5ccc(O)c(c5)Oc5cc(O)cc(c5)[C@H](NC3=O)C(=O)N[C@H]4C(=O)N[C@H]3C(=O)N[C@@H]2C(=O)N[C@H](C(=O)O)c2cc(O)cc(O)c2-c2cc3ccc2O)O[C@H](CO)[C@@H](O)[C@@H]1O [listing 2 of 2 here] |  |  |  |  |  |  |  |  | 8 (≈ 4.81 µM) | 4 (≈ 2.4 µM) | 1 (≈ 0.601 µM) | 4 (≈ 2.4 µM) | 1 (≈ 0.601 µM) | 4 (≈ 2.4 µM) | 1 (≈ 0.601 µM) | 256 (≈ 154 µM) | 
COC(=O)[C@H]1NC(=O)[C@H]2NC(=O)[C@H](NC(=O)[C@@H]3NC(=O)[C@H]4NC(=O)[C@@H](Cc5ccc(c(Cl)c5)Oc5cc3cc(c5O)Oc3ccc(cc3Cl)[C@H]2O[C@@H]2O[C@H](CO)[C@@H](O)[C@H](O)[C@H]2NC(C)=O)NC(=O)[C@H](N)c2ccc(O)c(c2)Oc2cc(O)cc4c2)c2ccc(O)c(c2)-c2c(O)cc(O)cc21 | > 100 | > 100 | > 100 | 100 | > 100 | > 100 | > 100 | > 100 |  |  |  |  |  |  |  |  | 
COC(=O)[C@H]1NC(=O)[C@H]2NC(=O)[C@H](NC(=O)[C@@H]3NC(=O)[C@H]4NC(=O)[C@@H](Cc5ccc(c(Cl)c5)Oc5cc3cc(c5O)Oc3ccc(cc3Cl)[C@H]2O[C@@H]2O[C@H](CO)[C@@H](O)[C@H](O)[C@H]2NC(C)=O)NC(=O)[C@H](Nc2c(OC)c(=O)c2=O)c2ccc(O)c(c2)Oc2cc(O)cc4c2)c2ccc(O)c(c2)-c2c(O)cc(O)cc21 | > 100 | > 100 | > 100 | 100 | > 100 | > 100 | > 100 | > 100 |  |  |  |  |  |  |  |  | 
COC(=O)[C@H]1NC(=O)[C@H]2NC(=O)[C@H](NC(=O)[C@@H]3NC(=O)[C@H]4NC(=O)[C@@H](Cc5ccc(c(Cl)c5)Oc5cc3cc(c5O)Oc3ccc(cc3Cl)[C@H]2O[C@@H]2O[C@H](CO)[C@@H](O)[C@H](O)[C@H]2NC(C)=O)NC(=O)[C@H](Nc2c(NCc3ccc(-c5ccccc5)cc3)c(=O)c2=O)c2ccc(O)c(c2)Oc2cc(O)cc4c2)c2ccc(O)c(c2)-c2c(O)cc(O)cc21 | > 100 | > 100 | 58 | 20 | > 100 | > 100 | > 100 | > 100 |  |  |  |  |  |  |  |  | 
COc1c(N[C@H]2C(=O)N[C@@H]3Cc4ccc(c(Cl)c4)Oc4cc5cc(c4O)Oc4ccc(cc4Cl)[C@@H](O)[C@@H]4NC(=O)[C@H](NC(=O)[C@@H]5NC(=O)[C@@H](NC3=O)c3cc(O)cc(c3)Oc3cc2ccc3O)c2ccc(O)c(c2)-c2c(O)cc(O)cc2[C@@H](C(=O)O)NC4=O)c(=O)c1=O | > 100 | > 100 | 49 | 100 | > 100 | > 100 | > 100 | > 100 |  |  |  |  |  |  |  |  | 
O=C1N[C@H]2C(=O)N[C@H]3C(=O)N[C@H](C(=O)N[C@H](C(=O)O)c4cc(O)cc(O)c4-c4cc3ccc4O)[C@H](O)c3ccc(c(Cl)c3)Oc3cc2cc(c3O)Oc2ccc(cc2Cl)C[C@H]2NC(=O)[C@H](Nc3c(NCc4ccc(-c5ccccc5)cc4)c(=O)c3=O)c3ccc(O)c(c3)Oc3cc(O)cc(c3)[C@@H]1NC2=O | > 100 | > 100 | 11 | 20 | > 100 | > 100 | > 100 | > 100 |  |  |  |  |  |  |  |  | 
COC(=O)[C@H]1NC(=O)[C@H]2NC(=O)[C@H](NC(=O)[C@@H]3NC(=O)[C@H]4NC(=O)[C@@H](Cc5ccc(c(Cl)c5)Oc5cc3cc(c5O)Oc3ccc(cc3Cl)[C@H]2O)NC(=O)[C@H](Nc2c(NCc3ccc(-c5ccccc5)cc3)c(=O)c2=O)c2ccc(O)c(c2)Oc2cc(O)cc4c2)c2ccc(O)c(c2)-c2c(O)cc(O)cc21 | > 100 | > 100 | 7.6 | 4 | > 100 | > 100 | > 100 | > 100 |  |  |  |  |  |  |  |  | 
COC(=O)[C@H]1NC(=O)[C@H]2NC(=O)[C@H](NC(=O)[C@@H]3NC(=O)[C@H]4NC(=O)[C@@H](Cc5ccc(cc5)Oc5cc3cc(c5O)Oc3ccc(cc3)[C@H]2O)NC(=O)[C@H](Nc2c(NCc3ccc(-c5ccccc5)cc3)c(=O)c2=O)c2ccc(O)c(c2)Oc2cc(O)cc4c2)c2ccc(O)c(c2)-c2c(O)cc(O)cc21 | > 100 | > 100 | 20 | 16 | 0.7 | 0.52 | 0.58 | 0.67 |  |  |  |  |  |  |  |  | 
NC12CC3CC(CC(C3)C1)C2 [AMANTADINE] | > 500 | > 500 | > 500 | > 500 | 1.8 | 2 | 453 |  |  |  |  |  |  |  |  |  | 
NC(=O)c1ncn([C@@H]2O[C@H](CO)[C@@H](O)[C@H]2O)n1 [RIBAVIRIN] | 7 | 3.4 | > 100 | > 100 | 12 | 12 |  |  |  |  |  |  |  |  |  |  | 8.9
CC(N)C12CC3CC(CC(C3)C1)C2 (stereo not given) [RIMANTADINE] | > 500 | > 500 | > 500 | > 500 | 1.1 | 4 | 15 | 4 |  |  |  |  |  |  |  |  | 
N[C@H]1C(=O)N[C@@H]2Cc3ccc(c(Cl)c3)Oc3cc4cc(c3O)Oc3ccc(cc3Cl)[C@@H](O)[C@@H]3NC(=O)[C@H](NC(=O)[C@@H]4NC(=O)[C@@H](NC2=O)c2cc(O)cc(c2)Oc2cc1ccc2O)c1ccc(O)c(c1)-c1c(O)cc(O)cc1[C@@H](C(=O)O)NC3=O [TEICOPLANIN AGLYCON] | > 100 | > 100 | > 100 | 100 | > 100 | > 100 | > 100 | > 100 |  |  |  |  |  |  |  |  | 
